Published values pooled from the literature.
Organism: Pseudomonas aeruginosa
Read-out: microbial growth

C[C@H]1[C@H](NC(=O)/C(=N\OC(C)(C)C(=O)O)c2csc(N)n2)C(=O)N1S(=O)(=O)O  MIC (broth dilution; ATCC27853): 2 µg/mL
Cc1ccc2[nH]nc(-c3nnc(Nc4ccc(C)c(C)c4)s3)c2c1  MIC (ATCC27853): 108 µg/mL
OB1OCc2cc(F)ccc21  MIC (broth dilution): 128 µg/mL
Cc1ccc2[nH]nc(-c3nnc(Nc4ccc(F)cc4)s3)c2c1  MIC (ATCC27853): 63.9 µg/mL
COc1ccc2ccc(O)c(/C=N/[C@H]3CCCC[C@H]3/N=C/c3ccc(OCCN4CCCCC4)cc3O)c2c1  MIC (broth dilution; clinical isolate): > 40 µM
[H]/N=C(\N/C(=N/[H])NCCCCCCNC(=N)NC(=N)Nc1ccc(Cl)cc1)Nc1ccc(Cl)cc1  MIC (PAO1): 8 µM
C[C@@H](O)[C@H]1C(=O)N2C(C(=O)O)=C(SCCN=CN)C[C@H]12  MIC (broth dilution; ATCC27853): 4 µg/mL
Cc1cc(Nc2nnc(-c3n[nH]c4ccc(C)cc34)s2)cc([N+](=O)[O-])c1  MIC (ATCC27853): 187 µg/mL
COc1ccc2ccc(O)c(/C=N/[C@H]3CCCC[C@H]3/N=C/c3c(O)cccc3F)c2c1  MIC (broth dilution): > 40 µM
CCCCCCC#Cc1cncc(-c2nnc(SCc3cc([N+](=O)[O-])cc([N+](=O)[O-])c3)n2CCOC2OC(CN)C(O)C2O)c1 (stereo not shown)  MIC (broth dilution; DSM1128): > 64 µg/mL
CNC(C)C1CCC(N)C(OC2C(N)CC(N)C(OC3OCC(C)(O)C(NC)C3O)C2O)O1 (stereo not shown)  MIC (broth dilution; ATCC27853): 2 µg/mL
Cc1ccc2[nH]nc(-c3nnc(Nc4cc(Cl)cc(Br)c4)s3)c2c1  MIC (ATCC27853): 224 µg/mL
[H]/N=C(/N)N[C@H]1[C@H](O)[C@@H](O)[C@H](O[C@@H]2O[C@@H](C)[C@](O)(C=O)[C@H]2O[C@@H]2O[C@@H](CO)[C@H](O)[C@@H](O)[C@@H]2NC)[C@@H](N/C(N)=N\[H])[C@@H]1O  MIC (broth dilution; ATCC27 ATCC27853): 20 µg/mL
Cc1ccc2[nH]nc(-c3nnc(Nc4ccc(Cl)c(Br)c4)s3)c2c1  MIC (ATCC27853): 254 µg/mL
C[C@@H](O)[C@H]1C(=O)N2C(C(=O)O)=C(S[C@@H]3CN[C@H](C(=O)N(C)C)C3)[C@H](C)[C@H]12  MIC (ATCC27853; drug-resistant strain): 0.25 µg/mL
CCCCCCC#Cc1cncc(-c2nnc(SCc3cc([N+](=O)[O-])cc([N+](=O)[O-])c3)n2CCCN)c1  MIC (broth dilution; DSM1128): > 64 µg/mL
CO/N=C(\C(=O)N[C@@H]1C(=O)N2C(C(=O)O)=CCS[C@H]12)c1csc(N)n1  MIC (broth dilution; ATCC27853): 16 µg/mL
CCCCCCC#Cc1cncc(-c2nnc(SCc3cc([N+](=O)[O-])cc([N+](=O)[O-])c3)n2C2CCNCC2)c1  MIC (broth dilution; DSM1128): > 64 µg/mL
Cc1ccc2[nH]nc(-c3nnc(Nc4ccc(Cl)cc4)s3)c2c1  MIC (ATCC27853): 119 µg/mL
CC1(C)S[C@@H]2[C@H](NC(=O)[C@H](N)c3ccccc3)C(=O)N2[C@H]1C(=O)O  MIC (broth dilution; ATCC27853): 64 µg/mL
Cc1ccc2[nH]nc(-c3nnc(Nc4ccc(C(F)(F)F)cc4)s3)c2c1  MIC (ATCC27853): 126 µg/mL
COc1ccc2ccc(O)c(/C=N/[C@H]3CCCC[C@H]3/N=C/c3ccc(-c4ccccc4)cc3O)c2c1  MIC (broth dilution): > 40 µM
